According to ChEMBL document CHEMBL3286187, “Synthesis, antibacterial and antitubercular activities of benzimidazole bearing substituted 2-pyridone motifs” (Eur J Med Chem, 2014):
In brackets after ≈: the same amount, converted by molar mass.

Tests used:
[1] = system: Staphylococcus aureus; assay: Antimicrobial activity against Staphylococcus aureus MTCC-96 after 24 hrs by broth dilution method; type: functional; details: MTCC-96, 24 h
Outline: (§1)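 NCCLS broth dilution in Mueller Hinton broth with 2% DMSO as vehicle. Primary screen at 1000, 500 and 250 µg/mL; actives retested at 200 to 6.25 µg/mL. Inoculum 10⁶ CFU/mL, set by turbidity. Incubated 24 h at 37 °C; growth read visually and spectrophotometrically. MIC is the lowest concentration arresting growth. Chloramphenicol was the positive control; DMSO and water were negative controls.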

[2] = system: Streptococcus pyogenes; assay: Antimicrobial activity against Streptococcus pyogenes MTCC-442 after 24 hrs by broth dilution method; type: functional; details: MTCC-442, 24 h; outline: as §1
[3] = system: Mycobacterium tuberculosis; assay: Antitubercular activity against Mycobacterium tuberculosis H37Rv ATCC 27294 after 5 to 8 days by BACTEC 12B method; type: functional
[4] = system: Pseudomonas aeruginosa; assay: Antimicrobial activity against Pseudomonas aeruginosa MTCC-1688 after 24 hrs by broth dilution method; type: functional; details: MTCC-1688, 24 h; outline: as §1
[5] = system: Escherichia coli; assay: Antimicrobial activity against Escherichia coli MTCC-443 after 24 hrs by broth dilution method; type: functional; details: MTCC-443, 24 h; outline: as §1
[6] = system: Vero; assay: Cytotoxicity against african green monkey Vero cells after 72 hrs by MTS-PMS method; type: cell-based; details: Chlorocebus sabaeus
Outline: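 Vero cells in DMEM with 10% FBS at 37 °C, 5% CO2, diluted to 10^6 cells/mL. Threefold serial dilutions gave final […] to 0.12 µg/mL with 1% DMSO. Incubated 72 h, washed with HBSS, then MTS-PMS (100:20) added for 3 h; absorbance read at 490 nm. Triplicate wells, assay repeated three times. Controls set as 100% viability; IC50 taken as 50% growth inhibition.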

[7] = system: Staphylococcus aureus; assay: Antimicrobial activity against methicillin-resistant Staphylococcus aureus ATCC 43300 after 24 hrs by broth dilution method; type: functional; details: ATCC 43300, 24 h
Outline: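 Broth dilution per NCCLS in Mueller Hinton broth; compounds in 2% DMSO, 1000 µg/mL stock; primary screen 1000, 500, 250 µg/mL, then secondary dilutions 200 to 6.25 µg/mL. Inoculum 10⁶ CFU/mL by turbidity; 24 h at 37 °C, growth read visually and spectrophotometrically. MIC = lowest concentration arresting growth. DMSO/water negative control; chloramphenicol positive control.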

[8] = system: Staphylococcus aureus; assay: Ratio of ciprofloxacin MIC to compound MIC for methicillin-resistant Staphylococcus aureus ATCC 43300 after 24 hrs by broth dilution method; type: functional
[9] = system: Staphylococcus aureus; assay: Ratio of chloramphenicol MIC to compound MIC for methicillin-resistant Staphylococcus aureus ATCC 43300 after 24 hrs by broth dilution method; type: functional

Row | SMILES | MIC [1] [µg/mL] | MIC [2] [µg/mL] | MIC [3] [µg/mL] | MIC [4] [µg/mL] | MIC [5] [µg/mL] | IC50 [6] [µg/mL] | MIC [7] [µg/mL] | Ratio [8] | Ratio [9]
1 | C/C(=N\NC(=O)CC#N)c1nc2ccccc2[nH]1 | 1000 (≈ 4150 µM) | 1000 (≈ 4150 µM) | > 39.4 | > 1000 | > 1000 | – | – | – | –
2 | C/C(=N\n1c(N)c(C#N)c(-c2ccc([N+](=O)[O-])cc2)c(C#N)c1=O)c1nc2ccccc2[nH]1 | 500 (≈ 1140 µM) | 500 (≈ 1140 µM) | > 39.4 | 500 (≈ 1140 µM) | 500 (≈ 1140 µM) | – | – | – | –
3 | C/C(=N\n1c(/N=C/c2ccccc2)c(C#N)c(-c2ccc([N+](=O)[O-])cc2)c(C#N)c1=O)c1nc2ccccc2[nH]1 | 500 (≈ 950 µM) | 500 (≈ 950 µM) | 35.2 (≈ 66.9 µM) | 500 (≈ 950 µM) | 500 (≈ 950 µM) | 17.6 (≈ 33.4 µM) | – | – | –
4 | C/C(=N\n1c(/N=C/c2ccccc2O)c(C#N)c(-c2ccc([N+](=O)[O-])cc2)c(C#N)c1=O)c1nc2ccccc2[nH]1 | 500 (≈ 922 µM) | 250 (≈ 461 µM) | 31.6 (≈ 58.3 µM) | 500 (≈ 922 µM) | 500 (≈ 922 µM) | 19.8 (≈ 36.6 µM) | – | – | –
5 | C/C(=N\n1c(/N=C/c2cccc(O)c2)c(C#N)c(-c2ccc([N+](=O)[O-])cc2)c(C#N)c1=O)c1nc2ccccc2[nH]1 | 100 (≈ 184 µM) | 500 (≈ 922 µM) | 30.2 (≈ 55.6 µM) | 250 (≈ 461 µM) | 500 (≈ 922 µM) | 17 (≈ 31.3 µM) | – | – | –
6 | C/C(=N\n1c(/N=C/c2ccc(O)cc2)c(C#N)c(-c2ccc([N+](=O)[O-])cc2)c(C#N)c1=O)c1nc2ccccc2[nH]1 | 500 (≈ 922 µM) | 250 (≈ 461 µM) | 30.9 (≈ 56.9 µM) | 500 (≈ 922 µM) | 250 (≈ 461 µM) | 13.7 (≈ 25.3 µM) | – | – | –
7 | C/C(=N\n1c(/N=C/c2cccc(F)c2)c(C#N)c(-c2ccc([N+](=O)[O-])cc2)c(C#N)c1=O)c1nc2ccccc2[nH]1 | 100 (≈ 184 µM) | 125 (≈ 230 µM) | 25.4 (≈ 46.6 µM) | 250 (≈ 459 µM) | 100 (≈ 184 µM) | 23.6 (≈ 43.4 µM) | – | – | –
8 | C/C(=N\n1c(/N=C/c2ccc(F)cc2)c(C#N)c(-c2ccc([N+](=O)[O-])cc2)c(C#N)c1=O)c1nc2ccccc2[nH]1 | 250 (≈ 459 µM) | 100 (≈ 184 µM) | 27.1 (≈ 49.8 µM) | 250 (≈ 459 µM) | 250 (≈ 459 µM) | 24.8 (≈ 45.5 µM) | – | – | –
9 | C/C(=N\n1c(/N=C/c2ccccc2Cl)c(C#N)c(-c2ccc([N+](=O)[O-])cc2)c(C#N)c1=O)c1nc2ccccc2[nH]1 | 50 (≈ 89.1 µM) | 62.5 (≈ 111 µM) | 2.65 (≈ 4.72 µM) | 125 (≈ 223 µM) | 100 (≈ 178 µM) | > 39.4 | – | – | –
10 | C/C(=N\n1c(/N=C/c2cccc(Cl)c2)c(C#N)c(-c2ccc([N+](=O)[O-])cc2)c(C#N)c1=O)c1nc2ccccc2[nH]1 | 25 (≈ 44.6 µM) | 50 (≈ 89.1 µM) | 0.85 (≈ 1.52 µM) | 62.5 (≈ 111 µM) | 50 (≈ 89.1 µM) | > 39.4 | > 50 | – | –
11 | C/C(=N\n1c(/N=C/c2ccc(Cl)cc2)c(C#N)c(-c2ccc([N+](=O)[O-])cc2)c(C#N)c1=O)c1nc2ccccc2[nH]1 | 62.5 (≈ 111 µM) | 50 (≈ 89.1 µM) | 1.79 (≈ 3.19 µM) | 100 (≈ 178 µM) | 100 (≈ 178 µM) | > 39.4 | – | – | –
12 | C/C(=N\n1c(/N=C/c2ccccc2C)c(C#N)c(-c2ccc([N+](=O)[O-])cc2)c(C#N)c1=O)c1nc2ccccc2[nH]1 | 125 (≈ 231 µM) | 100 (≈ 185 µM) | 9.17 (≈ 17 µM) | 250 (≈ 462 µM) | 250 (≈ 462 µM) | 34.5 (≈ 63.9 µM) | – | – | –
13 | C/C(=N\n1c(/N=C/c2cccc(C)c2)c(C#N)c(-c2ccc([N+](=O)[O-])cc2)c(C#N)c1=O)c1nc2ccccc2[nH]1 | 100 (≈ 185 µM) | 100 (≈ 185 µM) | 2.07 (≈ 3.83 µM) | 100 (≈ 185 µM) | 100 (≈ 185 µM) | > 39.4 | – | – | –
14 | C/C(=N\n1c(/N=C/c2ccc(C)cc2)c(C#N)c(-c2ccc([N+](=O)[O-])cc2)c(C#N)c1=O)c1nc2ccccc2[nH]1 | 250 (≈ 462 µM) | 125 (≈ 231 µM) | 6.28 (≈ 11.6 µM) | 250 (≈ 462 µM) | 250 (≈ 462 µM) | > 39.4 | – | – | –
15 | COc1cccc(/C=N/c2c(C#N)c(-c3ccc([N+](=O)[O-])cc3)c(C#N)c(=O)n2/N=C(\C)c2nc3ccccc3[nH]2)c1 | 100 (≈ 180 µM) | 250 (≈ 449 µM) | 18 (≈ 32.3 µM) | 500 (≈ 898 µM) | 250 (≈ 449 µM) | 24.2 (≈ 43.5 µM) | – | – | –
16 | COc1ccc(/C=N/c2c(C#N)c(-c3ccc([N+](=O)[O-])cc3)c(C#N)c(=O)n2/N=C(\C)c2nc3ccccc3[nH]2)cc1 | 250 (≈ 449 µM) | 250 (≈ 449 µM) | 23.5 (≈ 42.2 µM) | 500 (≈ 898 µM) | 500 (≈ 898 µM) | 25.4 (≈ 45.6 µM) | – | – | –
17 | C/C(=N\n1c(/N=C/c2cccc([N+](=O)[O-])c2)c(C#N)c(-c2ccc([N+](=O)[O-])cc2)c(C#N)c1=O)c1nc2ccccc2[nH]1 | 250 (≈ 437 µM) | 500 (≈ 875 µM) | 28.3 (≈ 49.6 µM) | 500 (≈ 875 µM) | 250 (≈ 437 µM) | 27.6 (≈ 48.3 µM) | – | – | –
18 | C/C(=N\n1c(/N=C/c2ccc([N+](=O)[O-])cc2)c(C#N)c(-c2ccc([N+](=O)[O-])cc2)c(C#N)c1=O)c1nc2ccccc2[nH]1 | 500 (≈ 875 µM) | 500 (≈ 875 µM) | 32.2 (≈ 56.4 µM) | 1000 (≈ 1750 µM) | 1000 (≈ 1750 µM) | 16.1 (≈ 28.1 µM) | – | – | –
19 | C/C(=N\n1c(/N=C/c2cccc(Br)c2)c(C#N)c(-c2ccc([N+](=O)[O-])cc2)c(C#N)c1=O)c1nc2ccccc2[nH]1 | 12.5 (≈ 20.6 µM) | 25 (≈ 41.3 µM) | 10.3 (≈ 17 µM) | 25 (≈ 41.3 µM) | 25 (≈ 41.3 µM) | > 39.4 | 12.5 (≈ 20.6 µM) | 2 | 4
20 | C/C(=N\n1c(/N=C/c2ccc(Br)cc2)c(C#N)c(-c2ccc([N+](=O)[O-])cc2)c(C#N)c1=O)c1nc2ccccc2[nH]1 | 25 (≈ 41.3 µM) | 50 (≈ 82.6 µM) | 13.8 (≈ 22.8 µM) | 50 (≈ 82.6 µM) | 50 (≈ 82.6 µM) | > 39.4 | 6.25 (≈ 10.3 µM) | 4 | 8
21 | O=C(N[C@H](CO)[C@H](O)c1ccc([N+](=O)[O-])cc1)C(Cl)Cl [CHLORAMPHENICOL] | 50 (≈ 155 µM) | 50 (≈ 155 µM) | – | 50 (≈ 155 µM) | 50 (≈ 155 µM) | – | 50 (≈ 155 µM) | – | –
22 | O=C(O)c1cn(C2CC2)c2cc(N3CCNCC3)c(F)cc2c1=O [CIPROFLOXACIN] | 50 (≈ 151 µM) | 50 (≈ 151 µM) | – | – | 25 (≈ 75.4 µM) | – | – | – | –
23 | NNC(=O)c1ccncc1 [ISONIAZID] | – | – | 0.24 (≈ 1.75 µM) | – | – | – | – | – | –
